Activity calls are given as the source filed them. The rule behind the calls is not given here.
Key:
[1] = test system: HeLa; test: Inhibition of SPI-1 T3SS in Salmonella typhimurium infected in human HeLa cells assessed as reduction in bacterial invasion at 100 uM after 30 mins by flow cytometry; assay type: cell-based; conditions: Salmonella enterica subsp. enterica serovar Typhimurium
Method in brief: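 Strain IR715 was pre-grown 4 h in LB (1/33 dilution) with compound or DMSO, then added to HeLa cells (DMEM/10% FBS) at MOI 10 with compound. Plates were spun 5 min at 1000×g, infected 30 min at 37 °C, then given gentamicin 100 ug/mL for 30 min. Cells were fixed, saponin-permeabilised, stained with anti-Salmonella serum plus AlexaFluor 488 secondary, and 30,000 cells counted. Values normalised to DMSO; triplicate.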

[2] = test system: Salmonella typhimurium; test: Effect on growth of Salmonella typhimurium at 100 uM; conditions: salmonella enterica subsp. enterica serovar typhimurium
[3] = test system: Salmonella enterica subsp. enterica serovar Typhimurium; test: Inhibition of SPI-1 T3SS in Salmonella typhimurium assessed as reduction in SPI-1 T3SS substrates by measuring FliD protein level at 5 to 100 uM after 4 hrs by Coomassie staining based SDS-PAGE method
Method in brief: (§1)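 Overnight S. Typhimurium cultures were diluted 1:30 into LB (10 g/L NaCl) and grown 4 h with or without compound. Culture supernatant (1 mL) was precipitated overnight at 4 °C with TCA (10% final). Pellets were spun at 14,000 rpm for 30 min, acetone-washed, and dried. Proteins were resolved on 4–20% SDS-PAGE, Coomassie-stained, and imaged.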

[4] = test system: Salmonella enterica subsp. enterica serovar Typhimurium; test: Inhibition of SPI-1 T3SS in Salmonella typhimurium assessed as reduction in SPI-1 T3SS substrates by measuring SipA protein level at 5 to 100 uM after 4 hrs by Coomassie staining based SDS-PAGE method; method in brief: as §1
[5] = test system: Salmonella typhimurium; test: Effect on SopE2-CPG2-HA fusion protein expression expressed in Salmonella typhimurium using Glu-CyFur as substrate at 0.39 to 100 uM after 4 hrs by fluorescence assay; assay type: ADME; conditions: salmonella enterica subsp. enterica serovar typhimurium
Method in brief: (§2)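 SopE2-CPG2-HA reporter strain grown overnight at 37 °C in LB (10 g/L NaCl) with 50 μg/mL ampicillin, diluted 1:30, then grown 4 h with compound or DMSO/H2O control (<1% of volume). Bacterial lysates were examined for reporter level.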

[6] = test system: HeLa; test: Inhibition of SPI-1 T3SS in Salmonella typhimurium infected in human HeLa cells assessed as reduction in bacterial invasion at 100 uM after 30 mins by immunofluorescence analysis; assay type: cell-based; conditions: Salmonella enterica subsp. enterica serovar Typhimurium
Method in brief: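 HeLa cells on glass coverslips were infected and stained as for the flow protocol (MOI 10, 30 min, gentamicin chase, anti-Salmonella serum/AlexaFluor 488), with nuclei counterstained by TOPRO-3. Extracellular bacteria were imaged without permeabilisation or gentamicin.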

[7] = test system: Salmonella enterica subsp. enterica serovar Typhimurium; test: Inhibition of SPI-1 T3SS in Salmonella typhimurium assessed as reduction in SPI-1 T3SS substrates by measuring SopB protein level at 5 to 100 uM after 4 hrs by Coomassie staining based SDS-PAGE method; method in brief: as §1
[8] = test system: Salmonella enterica subsp. enterica serovar Typhimurium; test: Inhibition of SPI-1 T3SS in Salmonella typhimurium assessed as reduction in SPI-1 T3SS substrates by measuring SipB protein level at 5 to 100 uM after 4 hrs by Coomassie staining based SDS-PAGE method; method in brief: as §1
[9] = Inhibition of SPI-1 T3SS in Salmonella typhimurium expressing SopE2-CPG2-HA fusion protein assessed as reduction in type 3 protein secretion using Glu-CyFur as substrate after 4 hrs by fluorescence assay; design: species or system Salmonella enterica subsp. enterica serovar Typhimurium
Method in brief: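 Reporter strain was grown 4 h at 37 °C with compound after a 1:30 dilution, and OD600 was checked. Culture supernatant was mixed with 50 mM Tris, 0.1 mM ZnCl2, pH 7.4, 0.1% Brij-97 and 10 μM Glu-CyFur. Fluorescence (ex 563/em 610 nm) was read kinetically for 2 h. Inhibition came from the rate versus DMSO/H2O control, and IC50 from an exponential decay fit.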

[10] = test system: Salmonella enterica subsp. enterica serovar Typhimurium; test: Inhibition of SPI-1 T3SS in Salmonella typhimurium assessed as reduction in SPI-1 T3SS substrates by measuring SipC protein level at 5 to 100 uM after 4 hrs by Coomassie staining based SDS-PAGE method; method in brief: as §1
[11] = test system: Salmonella typhimurium; test: Effect on SopE2-CPG2-HA fusion protein expression expressed in Salmonella typhimurium at 0.39 to 100 uM after 4 hrs by Western blot method; assay type: ADME; conditions: salmonella enterica subsp. enterica serovar typhimurium; method in brief: as §2
[12] = test system: Salmonella enterica subsp. enterica serovar Typhimurium; test: Inhibition of SPI-1 T3SS in Salmonella typhimurium assessed as reduction in SPI-1 T3SS substrates by measuring FliC protein level at 5 to 100 uM after 4 hrs by Coomassie staining based SDS-PAGE method; method in brief: as §1
[13] = test system: Salmonella enterica subsp. enterica serovar Typhimurium; test: Inhibition of SPI-1 T3SS in Salmonella typhimurium assessed as reduction in SPI-1 T3SS substrates by measuring SipC protein level at 100 uM after 4 hrs by Coomassie staining based SDS-PAGE method; method in brief: as §1
[14] = test system: Salmonella enterica subsp. enterica serovar Typhimurium; test: Inhibition of SPI-1 T3SS in Salmonella typhimurium assessed as reduction in SPI-1 T3SS substrates by measuring SipB protein level at 100 uM after 4 hrs by Coomassie staining based SDS-PAGE method; method in brief: as §1
[15] = test system: Salmonella enterica subsp. enterica serovar Typhimurium; test: Inhibition of SPI-1 T3SS in Salmonella typhimurium assessed as reduction in SPI-1 T3SS substrates by measuring SipA protein level at 100 uM after 4 hrs by Coomassie staining based SDS-PAGE method; method in brief: as §1
[16] = test system: Salmonella enterica subsp. enterica serovar Typhimurium; test: Inhibition of SPI-1 T3SS in Salmonella typhimurium assessed as reduction in SPI-1 T3SS substrates by measuring FliC protein level at 100 uM after 4 hrs by Coomassie staining based SDS-PAGE method; method in brief: as §1
[17] = test system: Salmonella enterica subsp. enterica serovar Typhimurium; test: Inhibition of SPI-1 T3SS in Salmonella typhimurium assessed as reduction in SPI-1 T3SS substrates by measuring FliD protein level at 100 uM after 4 hrs by Coomassie staining based SDS-PAGE method; method in brief: as §1
[18] = test system: Salmonella enterica subsp. enterica serovar Typhimurium; test: Inhibition of SPI-1 T3SS in Salmonella typhimurium assessed as reduction in SPI-1 T3SS substrates by measuring SopB protein level at 100 uM after 4 hrs by Coomassie staining based SDS-PAGE method; method in brief: as §1

Structure (SMILES) | inhibition [1] | Activity [2] | inhibition [3] | inhibition [4] | Activity [5] | inhibition [6] | inhibition [7] | inhibition [8] | IC50 [9] | inhibition [10] | Activity [11] | inhibition [12] | inhibition [13] | inhibition [14] | inhibition [15] | inhibition [16] | inhibition [17] | inhibition [18]
O=C(O[C@@H]1Cc2c(O)cc(O)cc2O[C@@H]1c1cc(O)c(O)c(O)c1)c1cc(O)c(O)c(O)c1 [EPIGALOCATECHIN GALLATE] | Active | Non-Toxic | Active | Dose-dependent effect | Non-Toxic | Active | Dose-dependent effect | Dose-dependent effect | 2150 nM | Dose-dependent effect | Non-Toxic | Active |  |  |  |  |  | 
O=C(O[C@@H]1Cc2c(O)cc(O)cc2O[C@@H]1c1ccc(O)c(O)c1)c1cc(O)c(O)c(O)c1 |  |  | Active | Dose-dependent effect |  |  | Dose-dependent effect | Dose-dependent effect |  | Dose-dependent effect |  | Active |  |  |  |  |  | 
O=C(N/N=C/c1cc(Br)cc(Br)c1O)c1ccc([N+](=O)[O-])cc1 |  |  | Active | Active |  |  | Active | Active |  | Active |  | Active |  |  |  |  |  | 
O=c1cc(-c2ccccc2)oc2cc(O)c(O)c(O)c12 |  |  | Active | Active |  |  | Active | Active |  | Active |  | Active |  |  |  |  |  | 
O=c1cc(-c2ccccc2)oc2cc(O)cc(O)c12 |  |  |  |  |  |  |  |  |  |  |  |  | inactive | inactive | inactive | inactive | inactive | inactive

From ChEMBL document CHEMBL4020703, “Epigallocatechin-3-gallate inhibits bacterial virulence and invasion of host cells” (Bioorg Med Chem, 2017)
